Test results: ChEMBL document CHEMBL4689842, “EUbOPEN Chemogenomics Library wave 1” (2021)

Tested on: U2OS
Assay: Multiplex assay against U2OS
Assay type: toxicity, cell-based
Conditions: human
In short: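 Phenotypes for tubulin, mitochondrial mass and membrane permeability are expressed as per cents of healthy-nucleus cells. Cells were stained live at seeding with Hoechst33342, BioTracker Green Microtubule Cytoskeleton Dye, MitoTracker Red and Annexin V Alexa Fluor 680, then imaged after compound addition on a CQ1 microscope at 37°C and 5% CO2. Machine-learning gating in CellPathfinder separated Hoechst high-intensity objects from normal cells, divided normal cells by nuclear state (healthy, pyknosed, fragmented) and divided pyknosed cells into mitotic or apoptotic.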

[1] = 12 h, 1 µM, compound concentration 1 uM, replicate 1
[2] = 12 h, 1 µM, compound concentration 1 uM, replicate 2
[3] = 12 h, 10 µM, compound concentration 10 uM, replicate 1
[4] = 12 h, 10 µM, compound concentration 10 uM, replicate 2
[5] = 24 h, 1 µM, compound concentration 1 uM, replicate 1
[6] = 24 h, 1 µM, compound concentration 1 uM, replicate 2
[7] = 24 h, 10 µM, compound concentration 10 uM, replicate 1
[8] = 24 h, 10 µM, compound concentration 10 uM, replicate 2
[9] = 48 h, 1 µM, compound concentration 1 uM, replicate 1
[10] = 48 h, 1 µM, compound concentration 1 uM, replicate 2
[11] = 48 h, 10 µM, compound concentration 10 uM, replicate 1
[12] = 48 h, 10 µM, compound concentration 10 uM, replicate 2

COc1cc2c(NC3CCN(C(C)C)CC3)nc(N3CCC(F)(F)CC3)nc2cc1OCCCN1CCCC1
Population Apoptotic (%) [1]: 44% | Population Fragmented Nuclei (%) [1]: 10% | Population Healthy Nuclei (%) [1]: 72% | Population Hoechst High Intensity Objects (%) [1]: 13% | Population Mitochondria Different-Phenotype (%) [1]: 17% | Population Mitotic Cells (%) [1]: 55% | Population Normal (%) [1]: 86% | Population Pyknosed Nuclei (%) [1]: 17% | Total Cell Count [1]: 136 | Population Apoptotic (%) [2]: 30% | Population Fragmented Nuclei (%) [2]: 20% | Population Healthy Nuclei (%) [2]: 67% | Population Hoechst High Intensity Objects (%) [2]: 5% | Population Membrane Permeable-Phenotype (%) [2]: 3% | Population Mitochondria Different-Phenotype (%) [2]: 22% | Population Mitotic Cells (%) [2]: 70% | Population Normal (%) [2]: 94% | Population Pyknosed Nuclei (%) [2]: 11% | Population Tubulin-Different-Phenotype (%) [2]: 19% | Total Cell Count [2]: 105 | Population Apoptotic (%) [3]: 68% | Population Fragmented Nuclei (%) [3]: 14% | Population Healthy Nuclei (%) [3]: 71% | Population Hoechst High Intensity Objects (%) [3]: 8% | Population Membrane Permeable-Phenotype (%) [3]: 27% | Population Mitochondria Different-Phenotype (%) [3]: 98% | Population Mitotic Cells (%) [3]: 31% | Population Normal (%) [3]: 91% | Population Pyknosed Nuclei (%) [3]: 14% | Population Tubulin-Different-Phenotype (%) [3]: 100% | Total Cell Count [3]: 181 | Population Apoptotic (%) [4]: 66% | Population Fragmented Nuclei (%) [4]: 11% | Population Healthy Nuclei (%) [4]: 76% | Population Membrane Permeable-Phenotype (%) [4]: 66% | Population Mitochondria Different-Phenotype (%) [4]: 97% | Population Mitotic Cells (%) [4]: 33% | Population Pyknosed Nuclei (%) [4]: 11% | Population Tubulin-Different-Phenotype (%) [4]: 97% | Total Cell Count [4]: 89 | Population Apoptotic (%) [5]: 31% | Population Fragmented Nuclei (%) [5]: 9% | Population Healthy Nuclei (%) [5]: 65% | Population Hoechst High Intensity Objects (%) [5]: 11% | Population Membrane Permeable-Phenotype (%) [5]: 0% | Population Mitochondria Different-Phenotype (%) [5]: 8% | Population Mitotic Cells (%) [5]: 68% | Population Normal (%) [5]: 88% | Population Pyknosed Nuclei (%) [5]: 24% | Population Tubulin-Different-Phenotype (%) [5]: 9% | Total Cell Count [5]: 157 | Population Apoptotic (%) [6]: 29% | Population Fragmented Nuclei (%) [6]: 14% | Population Healthy Nuclei (%) [6]: 68% | Population Hoechst High Intensity Objects (%) [6]: 8% | Population Membrane Permeable-Phenotype (%) [6]: 2% | Population Mitochondria Different-Phenotype (%) [6]: 7% | Population Mitotic Cells (%) [6]: 70% | Population Normal (%) [6]: 91% | Population Pyknosed Nuclei (%) [6]: 16% | Population Tubulin-Different-Phenotype (%) [6]: 12% | Total Cell Count [6]: 113 | Population Apoptotic (%) [7]: 70% | Population Fragmented Nuclei (%) [7]: 14% | Population Healthy Nuclei (%) [7]: 60% | Population Hoechst High Intensity Objects (%) [7]: 6% | Population Membrane Permeable-Phenotype (%) [7]: 56% | Population Mitochondria Different-Phenotype (%) [7]: 98% | Population Mitotic Cells (%) [7]: 30% | Population Normal (%) [7]: 93% | Population Pyknosed Nuclei (%) [7]: 24% | Population Tubulin-Different-Phenotype (%) [7]: 98% | Total Cell Count [7]: 218 | Population Apoptotic (%) [8]: 90% | Population Fragmented Nuclei (%) [8]: 18% | Population Healthy Nuclei (%) [8]: 59% | Population Hoechst High Intensity Objects (%) [8]: 7% | Population Membrane Permeable-Phenotype (%) [8]: 82% | Population Mitochondria Different-Phenotype (%) [8]: 100% | Population Mitotic Cells (%) [8]: 9% | Population Normal (%) [8]: 92% | Population Pyknosed Nuclei (%) [8]: 22% | Population Tubulin-Different-Phenotype (%) [8]: 96% | Total Cell Count [8]: 112 | Population Apoptotic (%) [9]: 27% | Population Fragmented Nuclei (%) [9]: 11% | Population Healthy Nuclei (%) [9]: 64% | Population Hoechst High Intensity Objects (%) [9]: 10% | Population Mitochondria Different-Phenotype (%) [9]: 4% | Population Mitotic Cells (%) [9]: 72% | Population Normal (%) [9]: 89% | Population Pyknosed Nuclei (%) [9]: 24% | Population Tubulin-Different-Phenotype (%) [9]: 15% | Total Cell Count [9]: 194 | Population Apoptotic (%) [10]: 29% | Population Fragmented Nuclei (%) [10]: 8% | Population Healthy Nuclei (%) [10]: 78% | Population Hoechst High Intensity Objects (%) [10]: 8% | Population Membrane Permeable-Phenotype (%) [10]: 2% | Population Mitochondria Different-Phenotype (%) [10]: 8% | Population Mitotic Cells (%) [10]: 70% | Population Normal (%) [10]: 91% | Population Pyknosed Nuclei (%) [10]: 12% | Population Tubulin-Different-Phenotype (%) [10]: 24% | Total Cell Count [10]: 141 | Population Apoptotic (%) [11]: 79% | Population Fragmented Nuclei (%) [11]: 20% | Population Healthy Nuclei (%) [11]: 44% | Population Hoechst High Intensity Objects (%) [11]: 11% | Population Membrane Permeable-Phenotype (%) [11]: 55% | Population Mitochondria Different-Phenotype (%) [11]: 100% | Population Mitotic Cells (%) [11]: 20% | Population Normal (%) [11]: 88% | Population Pyknosed Nuclei (%) [11]: 35% | Population Tubulin-Different-Phenotype (%) [11]: 92% | Total Cell Count [11]: 337 | Population Apoptotic (%) [12]: 92% | Population Fragmented Nuclei (%) [12]: 12% | Population Healthy Nuclei (%) [12]: 63% | Population Hoechst High Intensity Objects (%) [12]: 12% | Population Membrane Permeable-Phenotype (%) [12]: 75% | Population Mitochondria Different-Phenotype (%) [12]: 97% | Population Mitotic Cells (%) [12]: 7% | Population Normal (%) [12]: 87% | Population Pyknosed Nuclei (%) [12]: 24% | Population Tubulin-Different-Phenotype (%) [12]: 88% | Total Cell Count [12]: 149
